Assay: Antiglycation activity assessed as inhibition of BSA-derived advance glycated end product formation after 9 days by spectrophotometry
Type: physicochemical
Conditions: not given; call rule not given here
Summary of the method: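 BSA (100 mg/ml) incubated with 14 mM methylglyoxal in 0.1 M phosphate buffer pH 7.4 containing NaN₃ (30 mM), aseptic, 37 °C for 9 days, with or without various concentrations of test compounds (DMSO stocks); triplicate samples. AGE-related fluorescence read; % inhibition = (1 − fluorescence of test/fluorescence of control) × 100.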

| IC50 | Compound |
| --- | --- |
| Not Active | COc1ccc(/C=N/N=C2\C(=O)Nc3ccc(Cl)cc32)cc1OC |
| Not Active | O=C1Nc2ccc(Cl)cc2/C1=N/N=C/c1ccc(F)cc1 |
| Not Active | O=C1Nc2ccccc2/C1=N/N=C/c1ccc2ccccc2c1 |
| Not Active | O=C1Nc2ccccc2/C1=N/N=C/c1ccc(Cl)c(Cl)c1 |
| Not Active | CCOc1ccc(/C=N/N=C2\C(=O)Nc3ccccc32)cc1 |
| Not Active | O=C1Nc2c(Cl)ccc(Cl)c2/C1=N/N=C/c1ccccc1F |
| Not Active | O=C1Nc2ccccc2/C1=N/N=C/c1ccc(F)cc1 |
| Not Active | Cc1ccc(O)c(/C=N/N=C2\C(=O)Nc3ccccc32)c1 |
| Not Active | O=C1Nc2ccc(Cl)cc2/C1=N/N=C/c1ccccc1O |
| Not Active | COc1cccc(/C=N/N=C2\C(=O)Nc3c(Cl)ccc(Cl)c32)c1O |

Same assay, conditions: read-out: IC50

| IC50 | Compound |
| --- | --- |
| 366 µM | COc1ccc(/C=N/N=C2\C(=O)Nc3c(Cl)ccc(Cl)c32)cc1OC |
| 469 µM | O=C1Nc2ccc(Cl)cc2/C1=N/N=C/c1ccc(O)c(O)c1 |
| 380 µM | O=C1Nc2ccccc2/C1=N/N=C/c1cccc2ccccc12 |
| 362 µM | O=C1Nc2ccccc2/C1=N/N=C/c1ccccc1F |
| 406 µM | CN(C)c1ccc(/C=N/N=C2\C(=O)Nc3ccccc32)cc1 |
| 359 µM | COc1cccc(/C=N/N=C2\C(=O)Nc3ccccc32)c1O |
| 244 µM | O=C1Nc2ccccc2/C1=N/N=C/c1ccccc1[N+](=O)[O-] |
| 444 µM | O=C1Nc2ccccc2/C1=N/N=C/c1ccccc1O |
| 634 µM | O=C1Nc2ccccc2/C1=N/N=C/c1cc(Cl)ccc1O |
| 416 µM | CCOc1ccccc1/C=N/N=C1\C(=O)Nc2ccccc21 |
| 258 µM | O=C1Nc2ccccc2/C1=N/N=C/c1ccc([N+](=O)[O-])cc1 |
| 291 µM | O=C1Nc2ccccc2/C1=N/N=C/c1ccc(O)c(O)c1 |
| 313 µM | O=C1Nc2ccccc2/C1=N/N=C/c1ccc(O)cc1 |
| 634 µM | O=C1Nc2ccccc2/C1=N/N=C/c1cccc(O)c1 |
| 458 µM | COc1ccccc1/C=N/N=C1\C(=O)Nc2ccccc21 |
| 312 µM | O=C1Nc2ccccc2/C1=N/N=C/c1cccc(Cl)c1 |
| 416 µM | O=C1Nc2c(Cl)ccc(Cl)c2/C1=N/N=C/c1ccc2ccccc2c1 |
| 294 µM | C[C@@H]1O[C@@H](OC[C@H]2O[C@@H](Oc3c(-c4ccc(O)c(O)c4)oc4cc(O)cc(O)c4c3=O)[C@H](O)[C@@H](O)[C@@H]2O)[C@H](O)[C@H](O)[C@H]1O [RUTIN] |

From ChEMBL document CHEMBL1152678, “Synthesis of bis-Schiff bases of isatins and their antiglycation activity” (Bioorg Med Chem, 2009)
